This passage reports IC50 and Selectivity ratio results from ChEMBL document CHEMBL1137257, “Synthesis and evaluation of thiazepines as interleukin-1beta converting enzyme (ICE) inhibitors” (Bioorg Med Chem Lett, 2006).

Usually IC50 stands for the midpoint of a concentration-inhibition curve. Low values mean inhibition by little substance, high ones a need for much substance.

One experiment concerns THP-1. As to the kind of experiment: Inhibition of LPS-induced ILbeta1 release in human THP1 cells. Type of experiment: functional, cell-based. An outline of the steps: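 Human monocytic THP-1 cells (2 × 10⁶/ml, RPMI 1640) were preincubated 15 min with or without compound added as DMSO solutions, with test concentrations starting at 1 nM. Cells were then stimulated with LPS for 4 h and centrifuged. Inhibition of IL-1β production was measured.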

The next experiment is filed under the species Homo sapiens. As to the kind of experiment: Selectivity for ICE over Caspase 8.
The next experiment has as its target T1, Caspase-1 (Homo sapiens, UniProt P29466).
T1 sequence (P29466 whole entry): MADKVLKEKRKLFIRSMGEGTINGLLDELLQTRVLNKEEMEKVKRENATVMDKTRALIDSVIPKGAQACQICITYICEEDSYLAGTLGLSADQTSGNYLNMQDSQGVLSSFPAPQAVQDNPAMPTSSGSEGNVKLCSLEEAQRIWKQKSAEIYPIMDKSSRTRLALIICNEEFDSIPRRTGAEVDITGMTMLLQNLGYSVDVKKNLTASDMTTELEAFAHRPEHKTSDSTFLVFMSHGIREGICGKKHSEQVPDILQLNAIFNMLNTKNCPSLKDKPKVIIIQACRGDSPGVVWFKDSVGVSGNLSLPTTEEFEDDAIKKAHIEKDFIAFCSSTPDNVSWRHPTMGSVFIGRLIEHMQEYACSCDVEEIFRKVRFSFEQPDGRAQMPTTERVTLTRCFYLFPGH
The experiment in a line: Inhibition of ICE. The gist of the method:
(§1)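 Isolated enzymes (ICE, caspase-3, caspase-8) were assayed with fluorogenic substrates following the supplier's kit protocol. Cleavage was followed for 30 min at 37 °C by fluorescence (excitation 390 nm, emission 460 nm). IC50 was calculated as [I]/((Vo/Vi) − 1) from the initial velocities with (Vi) and without (Vo) inhibitor.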

The target in another experiment is Caspase-8 (Homo sapiens, UniProt Q14790). As to the kind of experiment: Inhibition of Caspase 8. The gist of the method: as §1
The next experiment has as its target T2, Caspase-3 (Homo sapiens, UniProt P42574).
T2 sequence (P42574 whole entry): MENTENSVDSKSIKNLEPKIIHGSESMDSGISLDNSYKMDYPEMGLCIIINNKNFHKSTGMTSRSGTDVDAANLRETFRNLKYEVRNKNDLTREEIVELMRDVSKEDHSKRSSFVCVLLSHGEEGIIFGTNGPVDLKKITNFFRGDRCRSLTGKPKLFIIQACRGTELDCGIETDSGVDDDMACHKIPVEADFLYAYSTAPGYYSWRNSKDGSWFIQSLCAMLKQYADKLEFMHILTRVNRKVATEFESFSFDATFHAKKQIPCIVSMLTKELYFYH
The experiment in a line: Inhibition of Caspase 3. An outline of the steps:
as §1

Caspase-8, sequence (Q14790 217-374 limits assumed): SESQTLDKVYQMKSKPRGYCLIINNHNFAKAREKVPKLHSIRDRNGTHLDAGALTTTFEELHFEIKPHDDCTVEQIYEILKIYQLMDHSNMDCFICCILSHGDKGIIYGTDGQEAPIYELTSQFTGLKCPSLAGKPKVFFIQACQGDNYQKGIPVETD
Caspase-8, sequence (Q14790 385-479 limits assumed): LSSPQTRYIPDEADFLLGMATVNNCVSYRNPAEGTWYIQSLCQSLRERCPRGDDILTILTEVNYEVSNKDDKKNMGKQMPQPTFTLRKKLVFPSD

On to `O=C(CN1CCSC[C@H](NC(=O)c2ccc3ccccc3c2)C1=O)N[C@H]1CC(=O)OC1O` (some centres undefined), for which the half-maximal inhibitory concentration (IC50) was 480 nM in the experiment on THP-1, 30 nM on Caspase-1, 9.4 µM on Caspase-8 and greater than 10 µM against Caspase-3. Also, in the experiment filed under Homo sapiens, the Selectivity ratio was greater than 100.
`CCO[C@@H]1OC(=O)C[C@@H]1NC(=O)[C@@H]1CCCN2C(=O)CC[C@H](NC(=O)c3nccc4ccccc34)C(=O)N12` [PRALNACASAN]: the IC50 with THP-1 came to 190 nM; against Caspase-3 it was 1.3 µM.
On to `O=C(CN1CCSC[C@H](NC(=O)c2cccc(C(F)(F)F)c2)C1=O)N[C@H]1CC(=O)OC1O` (some centres undefined), for which the IC50 with THP-1 was 1000 nM; on Caspase-1, 150 nM; against Caspase-8, greater than 10 µM; at Caspase-3, greater than 10 µM. The Selectivity ratio in the experiment filed under Homo sapiens is greater than 100.
Turning to `O=C(CN1CCSC[C@H](NC(=O)c2ccccc2)C1=O)N[C@H]1CC(=O)OC1O` (some centres undefined), the IC50 in the experiment with THP-1 was 1700 nM; on Caspase-1, 350 nM; on Caspase-8, 5.2 µM; against Caspase-3 it was greater than 10 µM. Also, in the experiment listed under Homo sapiens, the Selectivity ratio is greater than 100.
Taken in the same sequence, the figures for `O=C(CN1CCSC[C@H](NC(=O)c2cc3ccccc3s2)C1=O)N[C@H]1CC(=O)OC1O` (some centres undefined) were 640 nM, 80 nM, 9.5 µM, greater than 10 µM and greater than 100.
In the case of `O=C(CN1CCS(=O)(=O)C[C@H](NC(=O)c2ccc3ccccc3c2)C1=O)N[C@H]1CC(=O)OC1O` (some centres undefined), the IC50 is 1100 nM with THP-1, 150 nM on Caspase-1, greater than 10 µM against Caspase-8 and greater than 10 µM against Caspase-3. Moreover, the Selectivity ratio in the experiment listed under Homo sapiens was greater than 100.
`O=C(CN1CCS(=O)(=O)C[C@H](NC(=O)c2cccc(C(F)(F)F)c2)C1=O)N[C@H]1CC(=O)OC1O` (some centres undefined) had an IC50 with THP-1 of 3400 nM. In addition, the Selectivity ratio in the experiment filed under Homo sapiens is greater than 100.
Regarding `O=C(CN1CCSC[C@H](NC(=O)c2nccc3ccccc23)C1=O)N[C@H]1CC(=O)OC1O` (some centres undefined), the IC50 is 730 nM with THP-1, 70 nM against Caspase-1, 7 µM against Caspase-8 and greater than 10 µM against Caspase-3. Also, the Selectivity ratio in the experiment listed under Homo sapiens was greater than 100.
As for `O=C(CN1CCS(=O)(=O)C[C@H](NC(=O)c2nccc3ccccc23)C1=O)N[C@H]1CC(=O)OC1O` (some centres undefined), the IC50 with THP-1 is 1400 nM; against Caspase-1, 130 nM; at Caspase-8, 5 µM; on Caspase-3, greater than 10 µM. In addition, the Selectivity ratio in the experiment listed under Homo sapiens was greater than 100.
For the compound `O=C(CN1CCS(=O)(=O)C[C@H](NC(=O)c2ccccc2)C1=O)N[C@H]1CC(=O)OC1O` (some centres undefined), the IC50 in the experiment on THP-1 is 3200 nM; against Caspase-1, 2300 nM; against Caspase-8, greater than 10 µM; against Caspase-3, greater than 10 µM. Besides, in the experiment listed under Homo sapiens, the Selectivity ratio is greater than 100.
Consider `O=C(CN1CCS(=O)(=O)C[C@H](NC(=O)c2cc3ccccc3s2)C1=O)N[C@H]1CC(=O)OC1O` (some centres undefined), for which the 50% inhibitory concentration (IC50) in the experiment on THP-1 was 1700 nM; on Caspase-1, 320 nM; against Caspase-8 it was 8.5 µM; against Caspase-3, greater than 10 µM. In the experiment listed under Homo sapiens, the Selectivity ratio is greater than 100.
